Blank lines part the entries; values can stand above or below the molecule they belong to. Where no end group is shown, it is not given here. The star is where a group is joined. Bz = O=C(c1ccccc1)*
What was measured:
[1] = system: histone Kbz in HEK 293T, HeLa, HCT116 and HepG2 cells; experiment: Western blot of core histone Kbz levels after NaBz treatment; type: cell-based, human; details: 24-h treatment with NaBz at various concentrations
[2] = system: nuclear Kbz in HEK 293T and HCT116 cells; experiment: Immunofluorescence staining of Kbz after NaBz treatment; type: cell-based, human; details: 10 mM NaBz, 24 h
Summary of the method: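 Cells were fixed in 4% formaldehyde for 20 min at RT, permeabilized on ice with 0.5% Triton X-100 for 10 min, and blocked in 3% BSA for 1 h. Anti-pan Kbz (1:500) was applied overnight at 4°C, then Alexa Fluor 594 anti-mouse (1:1000) for 1 h. Mounted with DAPI; confocal imaging.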

[3] = system: histone Kbz and Kac in mouse intestinal epithelial cells; experiment: NaBz water feeding in mice, western blot of histone Kbz and Kac; type: in vivo, C57BL/6N mice; details: ten days of NaBz water feeding at 10, 20 and 50 mM
Summary of the method: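 SPF-housed mice drank NaBz water for 10 days. Intestinal tissue was shaken at 200 rpm, 37°C, 20 min in HBSS (no Ca²⁺/Mg²⁺) with 10 mM HEPES, 5 mM EDTA, 1 mM DTT and 3% FBS. Released epithelial cells were pelleted at 1500 rpm, 4°C. Total histones were kit-extracted and BCA-quantified, then run on SDS-PAGE and PVDF. Primary antibodies overnight at 4°C; HRP secondary 1:5,000; ECL. Histone H4 served as loading control; duplicate mice.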

[4] = target: AF9 YEATS domain (2-138) (human) (UniProt P42568); experiment: ITC
[5] = target: YEATS2 YEATS domain (201-332) (human) (UniProt Q9ULM3); experiment: ITC
[6] = target: YEATS2 YEATS domain (201-332) S230F (human) (UniProt Q9ULM3); experiment: ITC
[7] = target: T1, AF9 YEATS domain (2-138) F28S (human, UniProt P42568 2-138, F28S); experiment: ITC
T1 sequence (looked up): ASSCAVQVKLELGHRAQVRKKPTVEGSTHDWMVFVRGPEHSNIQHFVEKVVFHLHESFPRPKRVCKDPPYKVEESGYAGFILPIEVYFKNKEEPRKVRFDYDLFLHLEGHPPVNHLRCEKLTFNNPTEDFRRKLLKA

Sequence of YEATS2 YEATS domain (201-332) S230F (human) (Q9ULM3 201-332 S230F): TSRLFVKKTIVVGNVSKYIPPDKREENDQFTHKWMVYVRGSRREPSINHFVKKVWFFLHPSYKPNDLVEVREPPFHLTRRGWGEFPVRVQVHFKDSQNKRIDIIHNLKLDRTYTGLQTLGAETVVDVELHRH
Sequence of YEATS2 YEATS domain (201-332) (human) (Q9ULM3 201-332): as the sequence (Q9ULM3 201-332 S230F) above, with F30S counted along it

Molecule: O=C([O-])c1ccccc1.[Na+] [NaBz, Sodium benzoate]
- signals of histone Kbz (pan Kbz western blot) [1]: upregulated in a dose-dependent manner
- nuclear Kbz signals (immunofluorescence) [2]: lightened up
- pan Kac level of histone in mouse intestinal epithelial cells [3]: not stimulated
- histone Kbz signal in mouse intestinal epithelial cells ([3]; two mice per concentration): clearly boosted

Molecule: RTKQTARK(Bz)STGGKAP (peptide, UniProt P68431 3-17, looked up) [histone H3_(2-16)K9bz peptide]
- fold binding enhancement over WT AF9 YEATS [7]: ~1.6 fold

Now from value to molecule:

- Kd [4]: 5.97 µM
Molecule: histone H3_(2-16)K9bz peptide (from UniProt P68431 3-17)

- Kd [5]: 21.6 µM
- dH [6]: -6.8 kcal/mol
Molecule: histone H3_(15-39)K27bz peptide (from UniProt P68431 16-40)

— paper PMC7797077 (Nucleic Acids Research, 2020)
